# Reference: ChEMBL document CHEMBL1129735, “High-affinity alpha-aminobutyric acid A/benzodiazepine ligands: synthesis and structure-activity relationship studies of a new series of tetracyclic imidazoquinoxalines” (J Med Chem, 1996)
# Assays:
# [1] = molecular target: GABA-A receptor; anion channel (Rattus norvegicus) (UniProt O09028+P15431+P18506+P18508+P19969+P20236+P23574+P23576+P28471+P28473+P30191+P62813+P63079+P63138+Q91ZM7+Q9ES14); test: Binding to GABA-A receptor complex relative to TBPS binding to picrotoxin convulsant site; assay type: functional
# Summary of the method: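 Rat brain membranes ([…]) with 2 nM [35S]TBPS in 1 M NaCl, 10 mM Tris/HCl pH 7.4, 120 min at 24 °C; drugs added from methanol (≤0.2%, constant). Filtration read-out, nonspecific binding with 2 mM unlabeled TBPS.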
# [2] = molecular target: GABA-A receptor; alpha-1/beta-2/gamma-2 (Homo sapiens) (UniProt P14867+P47870+P18507); test: In vitro efficacy for GABA-A alpha-1-beta-2-gamma-2 subtype expressed in A293 cells in Cl- current assay; assay type: functional, cell-based; details: Rattus norvegicus; HEK293
# Summary of the method: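 Stable A293 (human kidney) cells were transfected with α1, β2 and γ2 cDNAs and selected 2 weeks in 1 mg/mL G418; Northern-positive cells were used. Whole-cell patch clamp used a pipette solution of CsCl/EGTA/MgCl2/ATP/Hepes at pH 7.3 and an external normal saline at pH 7.2. GABA with or without drug was applied by U-tube for 10 s. Holding potential was -60 mV, room temperature.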
# [3] = molecular target: GABA A receptor alpha-6/beta-2/gamma-2 (Rattus norvegicus, UniProt P18508+P30191+P63138); test: Displacement of [3H]-Ro- 15-4513 from alpha-6 beta2 gamma2 subunits of Rat GABA-A receptor expressed in Sf-9 insect cell membranes
# Chain of GABA A receptor alpha-6/beta-2/gamma-2 (P18508 whole entry): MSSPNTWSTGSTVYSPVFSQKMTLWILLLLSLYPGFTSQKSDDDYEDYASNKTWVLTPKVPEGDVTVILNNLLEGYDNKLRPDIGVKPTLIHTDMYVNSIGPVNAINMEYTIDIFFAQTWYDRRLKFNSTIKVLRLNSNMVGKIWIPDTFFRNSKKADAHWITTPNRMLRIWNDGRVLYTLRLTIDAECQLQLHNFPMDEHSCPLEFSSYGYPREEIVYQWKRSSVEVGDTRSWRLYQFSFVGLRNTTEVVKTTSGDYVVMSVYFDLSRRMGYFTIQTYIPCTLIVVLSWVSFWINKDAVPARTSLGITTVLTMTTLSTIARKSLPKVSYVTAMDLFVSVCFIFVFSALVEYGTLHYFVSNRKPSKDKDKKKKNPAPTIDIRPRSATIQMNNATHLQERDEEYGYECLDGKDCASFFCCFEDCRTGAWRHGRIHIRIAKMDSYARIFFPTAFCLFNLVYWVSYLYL
# Chain of GABA A receptor alpha-6/beta-2/gamma-2 (P30191 whole entry): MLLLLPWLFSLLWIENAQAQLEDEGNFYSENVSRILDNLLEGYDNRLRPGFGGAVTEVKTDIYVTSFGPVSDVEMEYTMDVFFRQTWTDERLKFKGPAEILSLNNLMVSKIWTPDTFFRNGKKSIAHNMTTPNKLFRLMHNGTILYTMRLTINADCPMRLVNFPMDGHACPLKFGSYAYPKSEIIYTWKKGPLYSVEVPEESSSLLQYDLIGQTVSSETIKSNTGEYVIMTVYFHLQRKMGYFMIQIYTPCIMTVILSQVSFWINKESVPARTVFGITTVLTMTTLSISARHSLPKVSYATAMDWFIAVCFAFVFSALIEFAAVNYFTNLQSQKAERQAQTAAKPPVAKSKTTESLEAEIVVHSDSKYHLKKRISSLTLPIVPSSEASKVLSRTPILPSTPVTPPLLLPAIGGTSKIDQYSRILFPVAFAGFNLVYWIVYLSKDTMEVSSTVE
# Chain of GABA A receptor alpha-6/beta-2/gamma-2 (P63138 whole entry): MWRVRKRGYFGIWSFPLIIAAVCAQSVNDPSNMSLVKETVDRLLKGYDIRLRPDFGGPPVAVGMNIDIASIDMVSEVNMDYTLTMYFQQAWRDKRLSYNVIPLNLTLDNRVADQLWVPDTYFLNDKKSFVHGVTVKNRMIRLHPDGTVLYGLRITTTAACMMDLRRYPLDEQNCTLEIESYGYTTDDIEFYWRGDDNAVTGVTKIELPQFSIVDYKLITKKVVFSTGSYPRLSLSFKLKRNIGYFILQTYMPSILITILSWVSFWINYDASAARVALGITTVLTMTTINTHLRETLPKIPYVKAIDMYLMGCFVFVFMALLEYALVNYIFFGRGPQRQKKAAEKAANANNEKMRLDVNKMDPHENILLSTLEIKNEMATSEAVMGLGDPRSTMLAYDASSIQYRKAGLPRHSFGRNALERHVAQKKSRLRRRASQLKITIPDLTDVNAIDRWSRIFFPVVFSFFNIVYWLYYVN
# [4] = molecular target: GABA-A receptor; anion channel; test: Displacement of [3H]flunitrazepam from GABA-A benzodiazepine receptor of rat cortical membranes; assay type: cell membranes, Membrane
# [5] = molecular target: GABA A receptor alpha-6/beta-2/gamma-2 (Rattus norvegicus) (UniProt P18508+P30191+P63138); test: Displacement of [3H]-Ro- 15-4513 from alpha-6 beta2 gamma2 subunits of Rat GABA-A receptor expressed in Sf-9 insect cell membrane
# Summary of the method: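 Sf-9 cells co-infected with baculoviruses for α6, β2 and γ2 subunits at an MOI of 3 pfu and harvested at 60 h. Membranes were made by homogenising in normal saline, then spun at 1000g and 40000g. Binding used 6 nM [3H]Ro 15-4513 with varying test ligand concentrations in normal saline, 60 min at 4 °C. Bound label was separated on glass-fibre filters and counted by scintillation.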
Compound,Ratio [1],Activity [2],Ki [3],Ki [4],inhibition [5]
O=C1CCC2c3c(-c4noc(C5CC5)n4)ncn3-c3ccccc3N12 (stereo unspecified),1.15,0.29,13.2 nM,,
O=C1OCc2cccc3c2N1Cc1c(-c2noc(C4CC4)n2)ncn1-3,0.52,0.35,> 589 nM,21 nM,14.3%
O=C1COc2cccc3c2N1Cc1c(-c2noc(C4CC4)n2)ncn1-3,0.35,,,2 nM,
CC(C)n1c(=O)c2c(-c3noc(C4CC4)n3)ncn2c2ccccc21 [PANADIPLON],,0.04,603 nM,,
COn1c(=O)n2c3c(cccc31)-n1cnc(-c3noc(C4CC4)n3)c1C2,0.68,0.73,> 589 nM,7.3 nM,36.4%
CN1C(=O)CN=C(c2ccccc2)c2cc(Cl)ccc21 [DIAZEPAM],,1,,,
CC(C)(C)OC(=O)N1CC(=O)N2Cc3c(-c4noc(C5CC5)n4)ncn3-c3cccc1c32,0.63,0.6,> 589 nM,579 nM,13.5%
CN(C)C(=O)N1Cc2c(-c3noc(C4CC4)n3)ncn2-c2ccccc21 [PNU-91571],0.69,0.68,13.2 nM,,
CC1(C)CC(=O)N2Cc3c(-c4noc(C5CC5)n4)ncn3-c3cccc1c32,0.75,1.1,> 589 nM,9.9 nM,35%
O=C1CC(c2ccccc2)c2cccc3c2N1Cc1c(-c2noc(C4CC4)n2)ncn1-3 (stereo unspecified),0.88,0.88,> 589 nM,25 nM,13.6%
O=C1CCc2cccc3c2N1Cc1c(-c2noc(C4CC4)n2)ncn1-3,0.09,0.07,> 589 nM,2.6 nM,0%
O=C1CNc2cccc3c2N1Cc1c(-c2noc(C4CC4)n2)ncn1-3,0.58,0.39,> 589 nM,19 nM,14.7%
CC(C)N1Cc2cccc3c2N(Cc2c(-c4noc(C5CC5)n4)ncn2-3)C1=O,0.41,0.65,> 589 nM,1.2 nM,20.9%
CN1Cc2cccc3c2N(Cc2c(-c4noc(C5CC5)n4)ncn2-3)C1=O,0.08,0.5,> 589 nM,3.7 nM,16.3%
